In ChEMBL document CHEMBL3804761, “Synthesis of a stable and orally bioavailable englerin analogue” (Bioorg Med Chem Lett, 2016):

Columns and labels:
Assay type in all cases: functional
[1] = tested on: Malme-3M; assay: Growth inhibition of human MALME-3M cells incubated for 48 hrs by sulforhodamine B assay; conditions: for TGI: read-out: pTGI (converted)
Method in brief: (§1)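 NCI 60-cell-line panel, standard protocol. Cells exposed to compound for two days, growth read by sulforhodamine B staining. Tested at five 10-fold dilutions, top concentration 100 µM, to give dose-response curves.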

[2] = Growth inhibition of human Caki1 cells assessed as cell growth at 10 uM incubated for 48 hrs by sulforhodamine B assay relative to control; conditions: CAKI-1, 48 h, read-out: Activity
Method in brief: (§2)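 Run in the standard NCI 60-cell-line screen. Cells were exposed to drug for two days, and the read-out was sulforhodamine B staining. Compound was tested at a single final concentration of 10 µM in every line, and results are reported as growth percent.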

[3] = Growth inhibition of human SF539 cells incubated for 48 hrs by sulforhodamine B assay; conditions: SF-539, 48 h; for TGI: read-out: pTGI (converted); method in brief: as §1
[4] = Growth inhibition of human PC3 cells incubated for 48 hrs by sulforhodamine B assay; conditions: PC-3, 48 h; for CC50: read-out: pLC50 (the source's name) (converted); for TGI: read-out: pTGI (converted); method in brief: as §1
[5] = Growth inhibition of human SF295 cells incubated for 48 hrs by sulforhodamine B assay; conditions: SF-295, 48 h; for TGI: read-out: pTGI (converted); method in brief: as §1
[6] = tested on: MDA-MB-231; assay: Growth inhibition of human MDA-MB-231 cells incubated for 48 hrs by sulforhodamine B assay; conditions: MDA-MB-231, 48 h; for CC50: read-out: pLC50 (the source's name) (converted); for TGI: read-out: pTGI (converted); method in brief: as §1
[7] = Growth inhibition of human OVCAR3 cells assessed as cell growth at 10 uM incubated for 48 hrs by sulforhodamine B assay relative to control; conditions: OVCAR-3, 48 h, read-out: Activity; method in brief: as §2
[8] = Growth inhibition of human OVCAR8 cells assessed as cell growth at 10 uM incubated for 48 hrs by sulforhodamine B assay relative to control; conditions: OVCAR-8, 48 h, read-out: Activity; method in brief: as §2
[9] = Growth inhibition of human OVCAR8 cells incubated for 48 hrs by sulforhodamine B assay; conditions: OVCAR-8, 48 h; for TGI: read-out: pTGI (converted); method in brief: as §1
[10] = tested on: NCI-H226; assay: Growth inhibition of human NCI-H226 cells assessed as cell growth at 10 uM incubated for 48 hrs by sulforhodamine B assay relative to control; conditions: NCI-H226, 48 h, read-out: Activity; method in brief: as §2
[11] = Growth inhibition of human Hs 578T cells incubated for 48 hrs by sulforhodamine B assay; conditions: for CC50: read-out: pLC50 (the source's name) (converted); for TGI: read-out: pTGI (converted)
[12] = Growth inhibition of human TK10 cells incubated for 48 hrs by sulforhodamine B assay; conditions: TK-10, 48 h; for CC50: read-out: pLC50 (the source's name) (converted); for TGI: read-out: pTGI (converted)
Method in brief: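 Tested in the standard NCI 60-cell-line protocol with two-day drug exposure and a sulforhodamine B endpoint. Compounds were first screened at a single final concentration of 10 µM, reported as growth percent. They were then run as five 10-fold dilutions starting from a high concentration of 100 µM to give dose-response curves.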

[13] = tested on: A549; assay: Growth inhibition of human A549/ATCC cells incubated for 48 hrs by sulforhodamine B assay; conditions: A549, 48 h; for TGI: read-out: pTGI (converted); method in brief: as §1
[14] = Growth inhibition of human HOP62 cells incubated for 48 hrs by sulforhodamine B assay; conditions: HOP-62, 48 h; for TGI: read-out: pTGI (converted); method in brief: as §1
[15] = tested on: MDA-MB-435; assay: Growth inhibition of human MDA-MB-435 cells incubated for 48 hrs by sulforhodamine B assay; conditions: MDA-MB-435, 48 h; for TGI: read-out: pTGI (converted); method in brief: as §1
[16] = tested on: CCRF-CEM; assay: Growth inhibition of human CCRF-CEM cells assessed as cell growth at 10 uM incubated for 48 hrs by sulforhodamine B assay relative to control; conditions: read-out: Activity
Method in brief: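 Single-dose screen in the NCI 60-cell-line panel at one final concentration of 10 µM. Two-day drug exposure with a sulforhodamine B endpoint. Values are growth percent for each cell line.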

[17] = Growth inhibition of human HCT15 cells incubated for 48 hrs by sulforhodamine B assay; conditions: HCT-15, 48 h; for TGI: read-out: pTGI (converted); method in brief: as §1
[18] = Growth inhibition of human DU145 cells assessed as cell growth at 10 uM incubated for 48 hrs by sulforhodamine B assay relative to control; conditions: DU-145, 48 h, read-out: Activity; method in brief: as §2
[19] = Growth inhibition of human SKOV3 cells assessed as cell growth at 10 uM incubated for 48 hrs by sulforhodamine B assay relative to control; conditions: SK-OV-3, 48 h, read-out: Activity; method in brief: as §2
[20] = Growth inhibition of human HCT15 cells assessed as cell growth at 10 uM incubated for 48 hrs by sulforhodamine B assay relative to control; conditions: HCT-15, 48 h, read-out: Activity; method in brief: as §2
[21] = tested on: HT-29; assay: Growth inhibition of human HT-29 cells incubated for 48 hrs by sulforhodamine B assay; conditions: HT-29, 48 h; for TGI: read-out: pTGI (converted); method in brief: as §1
[22] = Growth inhibition of human HOP62 cells assessed as cell growth at 10 uM incubated for 48 hrs by sulforhodamine B assay relative to control; conditions: HOP-62, 48 h, read-out: Activity; method in brief: as §2
[23] = tested on: NCI-H322M; assay: Growth inhibition of human NCI-H322M cells assessed as cell growth at 10 uM incubated for 48 hrs by sulforhodamine B assay relative to control; conditions: read-out: Activity; method in brief: as §2
[24] = tested on: NCI-H522; assay: Growth inhibition of human NCI-H522 cells incubated for 48 hrs by sulforhodamine B assay; conditions: NCI-H522, 48 h; for TGI: read-out: pTGI (converted); method in brief: as §1
[25] = tested on: A549; assay: Growth inhibition of human A549/ATCC cells assessed as cell growth at 10 uM incubated for 48 hrs by sulforhodamine B assay relative to control; conditions: A549, 48 h, read-out: Activity; method in brief: as §2
[26] = tested on: K562; assay: Growth inhibition of human K562 cells incubated for 48 hrs by sulforhodamine B assay; conditions: K562, 48 h; method in brief: as §1
[27] = Growth inhibition of human BT549 cells assessed as cell growth at 10 uM incubated for 48 hrs by sulforhodamine B assay relative to control; conditions: BT-549, 48 h, read-out: Activity; method in brief: as §2
[28] = Growth inhibition of human Caki1 cells incubated for 48 hrs by sulforhodamine B assay; conditions: CAKI-1, 48 h; for TGI: read-out: pTGI (converted); method in brief: as §1

For `C/C(=C\C(=O)O[C@H]1[C@@H]2[C@H](C)CC[C@H]2[C@]2(C)O[C@@]1(C(C)C)C[C@H]2NC(=O)CO)c1ccccc1`, the GI50 [1] was 26.3 µM, the LC50 [1] was greater than 100 µM and the TGI [1] was greater than 100 µM. For the same compound, the growth at 10 µM [2] was 99%, the GI50 [3] was 49 µM and the LC50 [3] was greater than 100 µM. It also gave a TGI [3] greater than 100 µM, a GI50 [4] of 18.6 µM and a CC50 [4] greater than 100 µM. The TGI [4] was greater than 100 µM, the GI50 [5] was 36.3 µM and the LC50 (concentration causing 50% net cell kill) [5] was greater than 100 µM. For the same compound, the TGI [5] was greater than 100 µM, the GI50 [6] was 38 µM and the CC50 [6] was greater than 100 µM. The TGI [6] was greater than 100 µM, the growth at 10 µM [7] was 121% and the growth at 10 µM [8] was 61.2%. The GI50 [9] was 7.59 µM, the LC50 (concentration killing 50% of cells) [9] was greater than 100 µM and the TGI [9] was greater than 100 µM. It also gave a growth at 10 µM [10] of 90.7%, a GI50 ([11]; read-out: GI50) of 2.24 µM and a GI50 ([11]; read-out: pGI50 (converted)) of 2.24 µM. The CC50 [11] was greater than 100 µM, the TGI [11] was 6.92 µM and the GI50 [12] was 83.2 µM. For the same compound, the CC50 [12] was greater than 100 µM, the TGI [12] was greater than 100 µM and the GI50 [13] was 47.9 µM. For the same compound, the LC50 [13] was greater than 100 µM, the TGI [13] was greater than 100 µM and the GI50 [14] was 43.7 µM. It also gave an LC50 [14] greater than 100 µM, a TGI [14] greater than 100 µM and a GI50 [15] of 33.9 µM. The LC50 [15] was greater than 100 µM, the TGI [15] was greater than 100 µM and the growth at 10 µM [16] was 94.1%. It also gave a GI50 [17] of 34.7 µM, an LC50 [17] greater than 100 µM and a TGI [17] greater than 100 µM. It also gave a growth at 10 µM [18] of 119%, a growth at 10 µM [19] of 110% and a growth at 10 µM [20] of 100%. For the same compound, the GI50 [21] was 40.7 µM, the LC50 [21] was greater than 100 µM and the TGI [21] was greater than 100 µM. The growth at 10 µM [22] was 97.6%, the growth at 10 µM [23] was 105% and the GI50 [24] was 27.5 µM. For the same compound, the LC50 [24] was greater than 100 µM, the TGI [24] was 81.3 µM and the growth at 10 µM [25] was 84.1%. It also gave a GI50 [26] of 31.6 µM, a CC50 ([26]; read-out: pLC50 (the source's name) (converted)) greater than 100 µM and a TGI ([26]; read-out: pTGI (converted)) greater than 100 µM. It also gave a growth at 10 µM [27] of 117%, a GI50 [28] of 40.7 µM and an LC50 [28] greater than 100 µM. It also gave a TGI [28] greater than 100 µM.

`CC(C)[C@@]12C[C@@H](NC(=O)CO)[C@@](C)(O1)[C@@H]1CC[C@@H](C)[C@H]1[C@@H]2OC(=O)/C=C/c1ccccc1` showed a GI50 [1] of 20.9 µM, an LC50 [1] greater than 50.1 µM and a TGI [1] greater than 50.1 µM. The growth at 10 µM [2] was 61.1%, the GI50 [3] was 42.7 µM and the LC50 [3] was greater than 50.1 µM. The TGI [3] was greater than 50.1 µM, the GI50 [4] was 11.7 µM and the CC50 [4] was greater than 50.1 µM. For the same compound, the TGI [4] was greater than 50.1 µM, the GI50 [5] was 18.6 µM and the LC50 (concentration causing 50% net cell kill) [5] was greater than 50.1 µM. The TGI [5] was greater than 50.1 µM, the GI50 [6] was 24.5 µM and the CC50 [6] was greater than 50.1 µM. The TGI [6] was greater than 50.1 µM, the growth at 10 µM [7] was 106% and the growth at 10 µM [8] was 51.5%. The GI50 [9] was 4.79 µM, the LC50 (concentration killing 50% of cells) [9] was greater than 50.1 µM and the TGI [9] was greater than 50.1 µM. It also gave a growth at 10 µM [10] of 90.8%, a GI50 ([11]; read-out: GI50) of 0.832 µM and a GI50 ([11]; read-out: pGI50 (converted)) of 0.832 µM. For the same compound, the CC50 [11] was greater than 50.1 µM, the TGI [11] was 3.39 µM and the GI50 [12] was 28.8 µM. For the same compound, the CC50 [12] was greater than 50.1 µM, the TGI [12] was greater than 50.1 µM and the GI50 [13] was 13.5 µM. The LC50 [13] was greater than 50.1 µM, the TGI [13] was greater than 50.1 µM and the GI50 [14] was 35.5 µM. The LC50 [14] was greater than 50.1 µM, the TGI [14] was greater than 50.1 µM and the GI50 [15] was 18.2 µM. For the same compound, the LC50 [15] was greater than 50.1 µM, the TGI [15] was greater than 50.1 µM and the growth at 10 µM [16] was 99.8%. It also gave a GI50 [17] of 16.6 µM, an LC50 [17] greater than 50.1 µM and a TGI [17] greater than 50.1 µM. The growth at 10 µM [18] was 110%, the growth at 10 µM [19] was 101% and the growth at 10 µM [20] was 108%. The GI50 [21] was 16.6 µM, the LC50 [21] was greater than 50.1 µM and the TGI [21] was greater than 50.1 µM. It also gave a growth at 10 µM [22] of 86.8%, a growth at 10 µM [23] of 77.8% and a GI50 [24] of 19.1 µM. It also gave an LC50 [24] greater than 50.1 µM, a TGI [24] greater than 50.1 µM and a growth at 10 µM [25] of 91.7%. The growth at 10 µM [27] was 84.9%, the GI50 [28] was 9.55 µM and the LC50 [28] was greater than 50.1 µM. It also gave a TGI [28] greater than 50.1 µM.
